# Published values collected from several papers.
# Target: Dual specificity mitogen-activated protein kinase kinase 2 (MAP2K2, Homo sapiens, UniProt P36507)
Structure (SMILES),read-out,action,technique,concentration,measurement,value
CCOc1cc(-c2nncn2C)ccc1Nc1ncc2cc(C)nc(NCC(C)(C)C)c2n1,enzyme activity,inhibitor,FRET,1 µM,inhibition,18%
O=C1NC(=O)c2cc(Nc3ccc(F)cc3)c(Nc3ccc(F)cc3)cc21,cell-free assay,,,0.5 µM,remaining signal,89.5%
O=C(CSc1nc2nccnc2c(=O)n1CCc1ccccc1)Nc1nccs1,enzyme activity,inhibitor,,10 µM,inhibition,-3%
COc1cc(Nc2cnc(C#N)c(O[C@H](C)CN(C)C)n2)ncc1-c1cnn(C)c1,enzyme activity,inhibitor,radiometric,1 µM,remaining activity,76%
Cc1ccc(NC(=O)c2ccc(CN3CCN(C)CC3)cc2)cc1Nc1nc(-c2cccnc2)cs1,cell-free assay,,,0.5 µM,remaining signal,114%
Cn1c2c(c3ccc(Cl)c(Cl)c31)C(C#N)C1(CCOCC1)NC2=O (centres unmarked),thermal stability,,DSF,10 µM,ΔTm,-0.4 °C
CN(C)C(=O)Cn1cc(-c2nc([C@@](C)(c3ccc(-c4cnc(N)nc4)cc3)C3CC3)no2)cn1,cell-free assay,,competition with immobilised ligand,1 µM,remaining binding,86%
FC(F)c1nc2ccccc2n1-c1nc(N2CCOCC2)nc(N2CCOCC2)n1,enzyme activity,inhibitor,,10 µM,remaining activity,95%
CN1CCN(c2cnc3c(C4CCN(C(=O)c5ccc(OC(F)(F)F)cc5N)CC4)ncnc3c2)CC1,cell-free assay,,competition with immobilised ligand,1 µM,remaining binding,100%
Cn1c2c(Cl)c(Cl)ccc2c2cn[nH]c(=O)c21,thermal stability,,DSF,10 µM,ΔTm,-0.3 °C
Cc1sc(C(=O)NC2COC2)cc1-n1cc(NC(=O)Nc2c(F)cccc2Cl)cn1,enzyme activity,inhibitor,,10 µM,remaining activity,99.5%
FC(F)(F)Oc1cccc(-c2cnc3ccc(-c4ccncc4)nn23)c1,enzyme activity,inhibitor,radiometric,5 µM,activity vs control,94%
CCCS(=O)(=O)Nc1ccc(F)c(C(=O)c2c[nH]c3ncc(-c4ccc(Cl)cc4)cc23)c1F,enzyme activity,inhibitor,,1 µM,inhibition,< 10%
COc1cc(-c2cc(-c3ccc(N4CCNCC4)cc3)cnc2C)cc(OC)c1OC,enzyme activity,inhibitor,,1 µM,inhibition,8%
C[C@H](NC(=O)c1cnc2n1[C@](C)(Cc1ccc(C#N)cc1)C(=O)N2c1cc(Cl)c(F)c(Cl)c1)C(=O)NC1(c2ccccn2)CC1,cell-free assay,,competition with immobilised ligand,1 µM,remaining binding,90%
CC(C)(C)c1nc2c(s1)c1nc(N)ncc1c1ccc(NS(=O)(=O)c3c(F)cccc3F)c(F)c12,enzyme activity,inhibitor,radiometric,1 µM,remaining activity,92%
Cn1c2c(Cl)c(Cl)ccc2c2cc[nH]c(=O)c21,thermal stability,,DSF,10 µM,ΔTm,-0.5 °C
Nc1cnc(N2CCc3cc(S(=O)(=O)Nc4c(F)cc(Cl)cc4F)cc(N4CCCC4=O)c32)nc1,cell-free assay,,competition with immobilised ligand,1 µM,remaining binding,92%
COc1cc2ncnc(Nc3ccc(Oc4ccccc4)cc3C)c2cc1OC,enzyme activity,inhibitor,,1 µM,inhibition,41%
N#CC1c2c([nH]c3c(Cl)c(Cl)ccc23)C(=O)NC12CCCCC2 (racemic),thermal stability,,DSF,10 µM,ΔTm,-0.8 °C
O=C(Nc1cnn(-c2csc(C(=O)NC3COC3)c2)c1)Nc1ccccc1Cl,enzyme activity,inhibitor,,5 µM,remaining activity,92.2%
CS(=O)(=O)N1CCCC(NC(=O)[C@H](CCC2CCCCC2)NC(=O)c2ccc(CNC(=O)c3cnc4ccccn34)cc2)C1 (some centres unmarked),cell-free assay,,competition with immobilised ligand,0.1 µM,remaining binding,100%
CCN1CCC2(CC1)NC(=O)c1c(c3ccc(Cl)c(Cl)c3n1C)C2C#N (racemic),thermal stability,,DSF,10 µM,ΔTm,-0.1 °C
O=S(=O)(NC1CCC(c2cc(F)ccc2F)(S(=O)(=O)c2ccc(Cl)cc2)CC1)C(F)(F)F (centres unmarked),cell-free assay,,competition with immobilised ligand,1 µM,remaining binding,100%
Nc1ncnc2occ(-c3ccc(NC(=O)Nc4cc(C(F)(F)F)ccc4F)cc3)c12,cell-free assay,inhibitor,,20 µM,remaining signal,7.1%
O=C(NCc1ncc(C(F)(F)F)cc1Cl)c1ccc2c(c1)C1(CCS(=O)(=O)CC1)[C@@H](C1CC1)N2S(=O)(=O)c1ccc(F)cc1,cell-free assay,,competition with immobilised ligand,1 µM,remaining binding,78%
Cn1c2c(Cl)c(Cl)ccc2c2cc(N)[nH]c(=O)c21,thermal stability,,DSF,10 µM,ΔTm,-0.1 °C
Oc1cccc(-c2nc(N3CCOCC3)c3oc4ncccc4c3n2)c1,enzyme activity,inhibitor,,10 µM,remaining activity,115%
O=C1Nc2ccc(Cl)cc2C1=Cc1cc(Cl)c(O)c(Cl)c1,cell-free assay,,,0.5 µM,remaining signal,82%
Cn1cc(Cl)c2c(Oc3c(F)cc(Nc4cc(Cl)nc(N)n4)cc3F)ccnc21,cell-free assay,,competition with immobilised ligand,0.1 µM,remaining binding,100%
C#Cc1cccc(Nc2ncnc3cc(OCCOC)c(OCCOC)cc23)c1,cell-free assay,,,0.5 µM,remaining signal,105%
Cn1c2c(c3ccc(Cl)c(Cl)c31)C(C#N)C1(CCNCC1)NC2=O (racemic),thermal stability,,DSF,10 µM,ΔTm,-0.4 °C
